Source: ChEMBL document CHEMBL1795242, “Peptidomimetic inhibitors of bacterial peptide deformylase” (Bioorg Med Chem Lett, 2011)
Converted amounts (≈) assume the structure as drawn. One block for each compound: values may come before it.

What was measured:
[1] = target: T1, Peptide deformylase (Escherichia coli, UniProt Q9JN24); assay: Inhibition of Escherichia coli nickel containing peptide deformylase
T1 sequence (Q9JN24 whole entry): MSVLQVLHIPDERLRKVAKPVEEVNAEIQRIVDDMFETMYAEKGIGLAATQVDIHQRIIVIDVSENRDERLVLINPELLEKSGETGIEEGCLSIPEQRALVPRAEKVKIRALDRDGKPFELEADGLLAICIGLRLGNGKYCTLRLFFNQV

[2] = test system: Streptococcus pneumoniae; assay: Antibacterial activity against Streptococcus pneumoniae; type: functional
Outline: (§1)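 MIC against respiratory-tract-infection pathogens: Gram-positive S. pneumoniae and Gram-negative H. influenzae and M. catarrhalis. Where more than one strain was tested, the MIC is given as a range across strains. The minimum number of strains was 3 for H. influenzae and 1 for M. catarrhalis.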

[3] = test system: Haemophilus influenzae; assay: Antibacterial activity against Haemophilus influenzae; type: functional; outline: as §1
[4] = test system: Moraxella catarrhalis; assay: Antibacterial activity against Moraxella catarrhalis; type: functional; outline: as §1
[5] = target: T2, Peptide deformylase (Escherichia coli) (UniProt Q9JN24); assay: Inhibition of Escherichia coli nickel containing peptide deformylase at 1 uM
T2 sequence (whole entry): T1 sequence (Q9JN24 whole entry)

Compound: O=CN(O)C[C@@H](CC1CCCC1)C(=O)N1CCCN1C(=O)Nc1ccc(F)cc1
IC50 [1]: 10 nM
MIC [2]: 8 µg/mL (≈ 19.7 µM)
MIC [3]: < 0.125 µg/mL

Compound: O=CN(O)C[C@@H](CC1CCCC1)C(=O)N1CCCN1C(=O)Nc1ccccc1
IC50 [1]: 10 nM
MIC [2]: 4 µg/mL (≈ 10.3 µM)
MIC [3]: < 0.125 µg/mL

Compound: COc1ccccc1NC(=O)N1CCCCN1C(=O)[C@H](CC1CCCC1)CN(O)C=O
IC50 [1]: 10 nM
MIC [2]: 4 µg/mL (≈ 9.25 µM)
MIC [3]: 0.5 µg/mL (≈ 1.16 µM)

Compound: O=CN(O)C[C@@H](CC1CCCC1)C(=O)N1CCCCN1C(=O)c1ccncc1
IC50 [1]: 300 nM
MIC [2]: 2 µg/mL (≈ 5.15 µM)
MIC [3]: 2 µg/mL (≈ 5.15 µM)

Compound: O=CN(O)C[C@@H](CC1CCCC1)C(=O)N1CCCCN1C(=O)Nc1ccc(F)cc1
IC50 [1]: 10 nM
MIC [2]: 4 µg/mL (≈ 9.51 µM)
MIC [3]: < 0.125 µg/mL

Compound: O=CN(O)C[C@@H](CC1CCCC1)C(=O)N1CCCCN1C(=O)Nc1ccc(C(F)(F)F)cc1
IC50 [1]: 9 nM
MIC [3]: 0.25 µg/mL (≈ 0.531 µM)

Compound: O=CN(O)C[C@@H](CC1CCCC1)C(=O)N1CCCN1C(=O)c1ccncc1
IC50 [1]: 60 nM
MIC [2]: 16 µg/mL (≈ 42.7 µM)
MIC [3]: 2 µg/mL (≈ 5.34 µM)

Compound: O=C(C[C@@H](CC1CCCC1)C(=O)N1CCCCN1C(=O)Nc1ccccc1)NO
IC50 [1]: 20 nM
MIC [2]: 4 µg/mL (≈ 9.94 µM)
MIC [3]: 1 µg/mL (≈ 2.48 µM)

Compound: O=CN(O)C[C@@H](CC1CCCC1)C(=O)N1CCCN1C(=O)Cc1ccccc1
IC50 [1]: 30 nM
MIC [2]: 4 µg/mL (≈ 10.3 µM)
MIC [3]: 2 µg/mL (≈ 5.16 µM)

Compound: O=CN(O)C[C@@H](CC1CCCC1)C(=O)N1CCCCN1C(=O)c1ccoc1
IC50 [1]: 6 nM
MIC [2]: 0.5 µg/mL (≈ 1.32 µM)
MIC [3]: 0.125 µg/mL (≈ 0.331 µM)
MIC [4]: < 0.03 µg/mL

Compound: COc1ccc(C(=O)N2CCCCN2C(=O)[C@H](CC2CCCC2)CN(O)C=O)cc1
IC50 [1]: 100 nM
MIC [2]: 0.5 µg/mL (≈ 1.2 µM)
MIC [3]: 1 µg/mL (≈ 2.4 µM)

Compound: O=CN(O)C[C@@H](CC1CCCC1)C(=O)N1CCCCN1C(=O)c1ccccc1
IC50 [1]: 500 nM
MIC [2]: 0.5 µg/mL (≈ 1.29 µM)
MIC [3]: 1 µg/mL (≈ 2.58 µM)

Compound: O=CN(O)C[C@@H](CC1CCCC1)C(=O)N1CCCN1C(=O)c1ccccc1
IC50 [1]: 70 nM
MIC [3]: 2 µg/mL (≈ 5.36 µM)

Compound: O=CN(O)C[C@@H](CC1CCCC1)C(=O)N1CCCCN1C(=O)c1ccco1
IC50 [1]: 5 nM
MIC [2]: 0.5 µg/mL (≈ 1.32 µM)
MIC [3]: < 0.125 µg/mL
MIC [4]: < 0.125 µg/mL

Compound: COc1ccccc1NC(=O)N1CCCN1C(=O)[C@H](CC1CCCC1)CN(O)C=O
IC50 [1]: 7 nM
MIC [2]: 8 µg/mL (≈ 19.1 µM)
MIC [3]: 1 µg/mL (≈ 2.39 µM)
MIC [4]: 0.25 µg/mL (≈ 0.597 µM)

Compound: O=CN(O)C[C@@H](CC1CCCC1)C(=O)N1CCCCN1C(=O)Cc1ccccc1
IC50 [1]: 60 nM
MIC [2]: 0.5 µg/mL (≈ 1.25 µM)
MIC [3]: 0.25 µg/mL (≈ 0.623 µM)

Compound: O=CN(O)C[C@@H](CC1CCCC1)C(=O)N1CCCCN1C(=O)C1CCCCC1
IC50 [1]: 200 nM
MIC [2]: 0.5 µg/mL (≈ 1.27 µM)
MIC [3]: 4 µg/mL (≈ 10.2 µM)

Compound: O=CN(O)C[C@@H](CC1CCCC1)C(=O)N1CCCN1C(=O)C1CCCCC1
IC50 [1]: 40 nM
MIC [3]: 4 µg/mL (≈ 10.5 µM)

Compound: COc1ccc(C(=O)N2CCCN2C(=O)[C@H](CC2CCCC2)CN(O)C=O)cc1
IC50 [1]: 50 nM
MIC [2]: 4 µg/mL (≈ 9.91 µM)
MIC [3]: 16 µg/mL (≈ 39.7 µM)

Compound: CC(C)(C)OC(=O)N1CCCN1C(=O)[C@H](CC1CCCC1)CN(O)C=O
IC50 [1]: 30 nM
MIC [2]: 8 µg/mL (≈ 21.7 µM)
MIC [3]: 0.5 µg/mL (≈ 1.35 µM)
MIC [4]: < 0.125 µg/mL

Compound: O=C(C[C@@H](CC1CCCC1)C(=O)N1CCCCN1C(=O)c1ccco1)NO
IC50 [1]: 8 nM
MIC [2]: 2 µg/mL (≈ 5.3 µM)
MIC [3]: 0.06 µg/mL (≈ 0.159 µM)
MIC [4]: 0.06 µg/mL (≈ 0.159 µM)

Compound: O=CN(O)C[C@@H](CC1CCCC1)C(=O)N1CCCN1C(=O)Nc1ccc(C(F)(F)F)cc1
IC50 [1]: 30 nM
MIC [2]: 2 µg/mL (≈ 4.38 µM)
MIC [3]: 2 µg/mL (≈ 4.38 µM)
MIC [4]: 0.06 µg/mL (≈ 0.131 µM)

Compound: O=CN(O)C[C@@H](CC1CCCC1)C(=O)N1CCCCN1C(=O)c1ccc(F)cc1
IC50 [1]: 60 nM
MIC [2]: 0.5 µg/mL (≈ 1.23 µM)
MIC [3]: 0.5 µg/mL (≈ 1.23 µM)

Compound: COCC(=O)N1CCCCN1C(=O)[C@H](CC1CCCC1)CN(O)C=O
IC50 [1]: 200 nM
MIC [2]: 1 µg/mL (≈ 2.81 µM)
MIC [3]: 0.25 µg/mL (≈ 0.703 µM)

Compound: COc1cccc(NC(=O)N2CCCN2C(=O)[C@H](CC2CCCC2)CN(O)C=O)c1
IC50 [1]: 10 nM
MIC [2]: 4 µg/mL (≈ 9.56 µM)
MIC [3]: < 0.125 µg/mL

Compound: O=CN(O)C[C@@H](CC1CCCC1)C(=O)N1CCCN1C(=O)c1ccoc1
IC50 [1]: 10 nM
MIC [3]: 1 µg/mL (≈ 2.75 µM)

Compound: O=CN(O)C[C@@H](CC1CCCC1)C(=O)N1CCCN1C(=O)c1cccnc1
IC50 [1]: 300 nM
MIC [3]: 2 µg/mL (≈ 5.34 µM)

Compound: O=CN(O)C[C@@H](CC1CCCC1)C(=O)N1CCCN1C(=O)c1ccco1
IC50 [1]: 30 nM
MIC [2]: 4 µg/mL (≈ 11 µM)
MIC [3]: < 0.125 µg/mL
MIC [4]: < 0.125 µg/mL

Compound: CC(C)(C)OC(=O)N1CCCCN1C(=O)[C@H](CC1CCCC1)CN(O)C=O
IC50 [1]: 9 nM
MIC [2]: 4 µg/mL (≈ 10.4 µM)
MIC [3]: 1 µg/mL (≈ 2.61 µM)

Compound: O=CN(O)C[C@@H](CC1CCCC1)C(=O)N1CCCN1C(=O)c1ccc(F)cc1
IC50 [1]: 20 nM
MIC [3]: 4 µg/mL (≈ 10.2 µM)

Compound: COCC(=O)N1CCCN1C(=O)[C@H](CC1CCCC1)CN(O)C=O
IC50 [1]: 60 nM
MIC [3]: 1 µg/mL (≈ 2.93 µM)

Compound: COc1cccc(NC(=O)N2CCCCN2C(=O)[C@H](CC2CCCC2)CN(O)C=O)c1
IC50 [1]: 20 nM
MIC [2]: 2 µg/mL (≈ 4.62 µM)
MIC [3]: < 0.125 µg/mL

inhibition [5]: 40%
Compound: O=CN(O)C[C@@H](CC1CCCC1)C(=O)N1CCCCN1C(=O)c1cccnc1

Compound: O=CN(O)C[C@@H](CC1CCCC1)C(=O)N1CCCCN1C(=O)Nc1ccccc1
IC50 [1]: 20 nM
MIC [2]: 2 µg/mL (≈ 4.97 µM)
MIC [3]: < 0.125 µg/mL
